# Measurements from different studies.
# Each line is one published result; the experiments were not run side by side.
# Read-out: metabolic stability
SMILES,host,medium,concentration,pH,half-life [min]
COc1ccc2cc(C(=O)Nc3ccc4c(c3)CN(C3CCC(=O)NC3=O)C4=O)ccc2c1 (stereo not drawn),mouse,liver microsomes,2 µM,,180
C=CC(=O)Nc1cc(F)c(N2CCC[C@@H](Nc3ncc(Cl)c(-c4c[nH]c5ccccc45)n3)C2)cc1C,mouse,liver microsomes,,,3.9
CCS(=O)(=O)Nc1ccc(OCCOCCOCCOCCOc2ccc(NS(=O)(=O)CC)cc2-c2cn(C)c(=O)c3ccccc23)c(-c2cn(C)c(=O)c3ccccc23)c1,mouse,liver microsomes,,,< 2.3
O=C(Cc1ccc2ccccc2c1)Nc1cc(C2CCC2)[nH]n1,mouse,liver S9,,,28.1
O=C(Nc1ccc(CN2CCOCC2)c(C(F)(F)F)c1)c1ccc(C#Cc2cccc3cnccc23)cn1,mouse,liver microsomes,,,13.4
CCOC(=O)C1=C(C)N/C(=C/c2cc(C)n(-c3ccc(CN4CCCCC4)cc3)c2C)C1=O,mouse,liver microsomes,1 µM,,29
Cc1noc(C)c1-c1ccc2nc(C(=O)NC3CCN(C)CC3)nc(NCc3cccc(Cl)c3)c2c1,mouse,liver microsomes,,,28
CC[C@@H]1C=CC(=O)O[C@@H]1C[C@@H](O)[C@H](C)[C@H](OC)[C@@H](C)Cc1ccccc1,mouse,liver microsomes,,,4.4
NC[C@@H]1O[C@H](O[C@H]2[C@@H](O)[C@H](O[C@@H]3[C@@H](O)[C@H](N)C[C@H](N)[C@H]3O[C@H]3O[C@H](CO)[C@@H](O)[C@H](O)[C@H]3N)O[C@@H]2CO)[C@H](N)[C@@H](O)[C@@H]1O,mouse,liver microsomes,25 µM,pH 7.4,143
Cc1ccc(S(=O)(=O)Nc2cccc(-c3nnn[nH]3)c2)cc1C(F)(F)F,mouse,liver microsomes,,,38
N=c1c2c(-c3ccccc3)c(-c3ccccc3)n(Cc3ccccc3)c2ncn1[C@H]1CC[C@H](O)CC1,male CD-1 mouse,liver microsomes,1 µM,pH 7.4,> 120
O=C(N[C@H](Cc1c[nH]c2ccccc12)C(=O)Nc1ccncc1)c1ccc(-c2cccc(F)c2)cc1F,mouse,liver microsomes,,,27
CCOC(=O)C1=C(C)N/C(=C/c2cc(C)n(Cc3ccc(C(F)(F)F)cc3)c2C)C1=O,mouse,liver microsomes,1 µM,,17
CN1CCC(Cc2cccc(CNC3(c4ccc(F)cc4)CCCC3)c2)CC1(C)C (racemic),mouse,liver microsomes,4.6 µM,pH 7.5,~60
Cc1cccc(C(=O)Nc2nc(-c3ccccn3)cs2)c1,CD-1 mouse,liver microsomes,39.6 µM,pH 7.4,6
O=C(CC1Cc2ccccc2C1)N[C@H](CN1CCCC1)[C@H](O)c1ccc2c(c1)OCCO2,mouse,liver microsomes,,,2.5
CC1=C(C(=O)OC(C)(C)C)C(=O)/C(=C\c2cc(C)n(-c3ccccc3C(F)(F)F)c2C)N1,mouse,liver microsomes,1 µM,,20
CNC(=O)[C@H](Cc1c[nH]cn1)NC(=O)CN(CCCc1ccccc1)CC(=O)OC,male mouse,liver microsomes,1 µM,pH 7.4,26
CCOC(=O)NS(=O)(=O)c1sc(CC(C)C)cc1-c1ccc2c(c1)CN(C(=O)OCC)C2,mouse,liver microsomes,1 µM,pH 7.4,2.1
CC(C)(C)C[C@@H]1N[C@@H](C(=O)N[C@H]2C[C@](C)(O)C2)[C@H](c2cccc(Cl)c2F)[C@]12C(=O)Nc1cc(Cl)ccc12,mouse,liver microsomes,,,> 60
CCOC(=O)C1=C(C)N/C(=C/c2cc(C)n(-c3cccc(C(F)(F)F)c3)c2C)C1=O,mouse,liver microsomes,1 µM,,18
O=C(OC(C(F)(F)F)C(F)(F)F)N1Cc2ccc(OCCN3CCOCC3)cc2C1,mouse,liver microsomes,,,7
COc1ccc(NC(=O)[C@H]2c3ccccc3C(=O)N(CC(C)C)[C@@H]2c2cccs2)cc1Cl (racemic),female CD-1 mouse,liver microsomes,80 nM,pH 7.4,< 30
CCOc1c(O)cc(Br)c2c1CN1CCc3cc(OCC(F)F)c(O)cc3[C@@H]1C2,mouse,liver S9,2 µM,pH 7.4,9.63
O=C1CCN(C(=O)Nc2ccc(F)c(C(F)F)c2)[C@@H]2CCCC[C@H]12,mouse,liver microsomes,,,> 32
COc1cccc(OC)c1CNC(=O)c1cc(C2NC(=O)NC(C)=C2C(=O)Nc2ccc3[nH]ncc3c2)ccc1F (stereo not drawn),CD-1 mouse,liver microsomes,1 µM,pH 7.4,< 4
CCCCOC(=O)NS(=O)(=O)c1sc(CC(C)C)cc1-c1ccc2c(c1)CN(C(C)=O)CC2,mouse,liver microsomes,1 µM,pH 7.4,2.2
Cc1c(CN2CCC(Nc3ncnc4sc(CC(F)(F)F)cc34)CC2)c(O)cc2[nH]c(C#N)cc12,CD-1 mouse,liver microsomes,1 µM,pH 7.4,> 30
CCOC(=O)C1=C(C)N/C(=C/c2cc(C)n(-c3ccc(CN4CCOCC4)cc3)c2C)C1=O,mouse,liver microsomes,1 µM,,31
Cc1cc(S(=O)(=O)Nc2cccc(-c3nnn[nH]3)c2)ccc1C(F)(F)F,mouse,liver microsomes,,,133
CCOC(=O)C1=C(C)N/C(=C/c2cc(C)n(-c3ccc(Br)cc3)c2C)C1=O,mouse,liver microsomes,1 µM,,28
CCOC(=O)NS(=O)(=O)c1sc(CC(C)C)cc1-c1ccc2c(c1)CN(C(C)=O)C2,mouse,liver microsomes,1 µM,pH 7.4,21
O=S(=O)(Nc1cccc(-c2nnn[nH]2)c1)c1cc(Cl)c(Cl)cc1Cl,mouse,liver microsomes,,,48
CCOC(=O)C1=C(C)N/C(=C/c2cc(C)n(-c3ccc(F)cc3F)c2C)C1=O,mouse,liver microsomes,1 µM,,23
Cc1noc([C@H](Cc2c[nH]cn2)NC(=O)CN(CCCc2ccccc2)CC(=O)O)n1,male mouse,liver microsomes,1 µM,pH 7.4,> 40
O=C(O)C1CCN(c2ncc(-c3ccc4c(c3)OCCCO4)s2)CC1,mouse,liver microsomes,1 µM,,> 30
N=C(N)NCc1ccc(NC(=O)C23CCC(C(=O)Nc4ccc(C5=CCN(C(=N)N)CC5)cc4)(CC2)CC3)cc1,CD-1 mouse,liver microsomes,1 µM,,> 60
CC1=C(C(=O)O)C(=O)/C(=C\c2cc(C)n(-c3ccccc3C(F)(F)F)c2C)N1,mouse,liver microsomes,1 µM,,79
CC(C)Oc1cccc(-c2cnc(N3CCC(C(N)=O)CC3)s2)c1,mouse,liver microsomes,1 µM,,> 30
